PG9 Ab binder – small molecules binding HIV-1 gp120 antibody PG9; TR-FRET gp120-PG9 antibody binding; inhibition, % at 6.7 µM; 360,000 compounds, 0.43% hits; in the data active means inhibition above about 8.5%
Rev-erbA mod – modulates human Rev-erb alpha binding to DNA. activity, % at 10 µM. Rev-erbα–FITC-DNA binding, fluorescence polarization, 90 min. 370,000 compounds, 0.79% hits. AID 1259318. P20393;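 active means activity above about 14%, limit read from the data; passing the limit was not always enough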;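 further: 0% = DMSO wells with 35 nM protein and 100% = DMSO wells with 750 nM protein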
Target sequence (P20393 whole entry, looked up): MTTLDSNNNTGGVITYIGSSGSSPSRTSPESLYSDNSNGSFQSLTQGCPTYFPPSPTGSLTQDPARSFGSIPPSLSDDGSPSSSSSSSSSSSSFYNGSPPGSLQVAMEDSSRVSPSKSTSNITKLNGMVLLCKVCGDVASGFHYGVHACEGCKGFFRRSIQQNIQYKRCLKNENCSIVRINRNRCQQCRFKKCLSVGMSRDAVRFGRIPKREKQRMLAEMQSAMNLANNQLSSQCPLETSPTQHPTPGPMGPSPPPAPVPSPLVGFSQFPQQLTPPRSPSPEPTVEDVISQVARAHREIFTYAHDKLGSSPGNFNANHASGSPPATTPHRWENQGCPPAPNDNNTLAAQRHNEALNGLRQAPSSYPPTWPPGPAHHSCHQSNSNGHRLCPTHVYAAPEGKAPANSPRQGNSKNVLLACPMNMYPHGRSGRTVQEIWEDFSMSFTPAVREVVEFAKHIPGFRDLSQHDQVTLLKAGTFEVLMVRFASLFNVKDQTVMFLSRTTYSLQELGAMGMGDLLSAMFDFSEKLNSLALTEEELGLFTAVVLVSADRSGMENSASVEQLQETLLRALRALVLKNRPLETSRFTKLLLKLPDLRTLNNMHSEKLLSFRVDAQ
NR2E3 ag-1 – NR2E3 (human) agonism. Q9Y5X4. GST-NR2E3/biotin-RetCOR TR-FRET, 1536-well. inhibition of corepressor binding, % at 4.78 µM. 320,000 compounds, 0.12% hits;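 active means percent inhibition above the cutoff of mean plus 3 SD of all tested compounds, set per screening campaign, cut at about 20% in these data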;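 further: 0% = DMSO wells and 100% = biotin wells as full block of FRET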
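System: GST-tagged NR2E3 plus biotinylated RetCOR corepressor; Buffer or medium: pH 7.5 Tris-based buffer; Probe or stimulus: RetCOR corepressor, biotinylated, 7 nM; Doses: compound at 4.8 µM, single dose; Schedule: 5 h incubation at 4 °C; Technique: time-resolved FRET; Evaluation: percent inhibition of TR-FRET ratio; Replication: one well per compound, singlicate testing.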
NR2E3 ag-2 – human photoreceptor-specific nuclear receptor agonism. Q9Y5X4. CHO-S Gal4-NCOR/VP16-NR2E3 two-hybrid, luciferase. inhibition of corepressor binding, % at 3.98 µM. 360,000 compounds, 0.35% hits. AID 602229;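 active means inhibition above the mean of all tested compounds plus 3 SD, cut at about 70% in these data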;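 further: 0% = DMSO with NR2E3 transfected cells and 100% = cells lacking NR2E3 construct; higher means lower luciferase signal from less NR2E3 corepressor binding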
Rev-erbA confirm – confirmation of modulators of human Rev-erb alpha DNA binding; shares compounds with Rev-erbA mod; Rev-erb alpha FITC-DNA binding, fluorescence polarization, 90 min; activation, % at 25 µM; 3,000 compounds, 61% hits; AID 1259319;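 active means activation at or above a set limit, or at least 3 SD above the negative control mean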;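 further: 0% = 35 nM protein with DMSO and 100% = 750 nM protein high control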
RORg DNA counter – RORgamma DNA-binding activity, dose-response counter-screen | shares compounds with Rev-erbA mod | purified RORgamma protein-FITC-DNA binding, fluorescence polarization | IC50, µM | 910 compounds, 8% hits;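 active means Compounds whose fitted half-maximal concentration for disrupting protein-DNA binding is below 10 micromolar; the record names Rev-erb in its text, so the target is in doubt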
Active calls of the source: *. This is a sample that favours compounds with a hit; in the whole collection about 1.5% have one here.

For COc1ccc(OC)c(S(=O)(=O)Nc2ccc(C(N)=O)cc2)c1 the results were PG9 Ab binder -1.2, Rev-erbA mod 2.2, NR2E3 ag-1 4.3 and NR2E3 ag-2 -36.9.
Cc1noc(C)c1C(=O)Nc1nc(-c2cc(F)ccc2F)cs1 was read as PG9 Ab binder 6.7, Rev-erbA mod 19.3 and NR2E3 ag-2 -75.6.
O=C(Nc1ccccn1)c1sc2cccc(F)c2c1Cl was read as PG9 Ab binder 1.2, Rev-erbA mod 25.4*, NR2E3 ag-1 -0.7, NR2E3 ag-2 -140.4 and Rev-erbA confirm 9.4.
Screening CCOC(=O)c1sc(=NC(=O)c2cccs2)n(C)c1C returned PG9 Ab binder -0.3, Rev-erbA mod 30.8*, NR2E3 ag-1 -4.0, NR2E3 ag-2 -117.3 and Rev-erbA confirm 14.8.
Screening COc1ccccc1Nc1nc2cc(C)ccc2cc1C#N returned PG9 Ab binder -0.3, Rev-erbA mod 95.7*, NR2E3 ag-1 1.5, NR2E3 ag-2 -12.9 and Rev-erbA confirm 12.8.
For COC(=O)c1c(NC(=O)c2ccc(N(C)S(=O)(=O)c3ccc(C)cc3)cc2)sc2c1CCCC2 the results were PG9 Ab binder -0.5, Rev-erbA mod 34.0*, NR2E3 ag-1 -2.1, NR2E3 ag-2 7.1 and Rev-erbA confirm 14.8.
For COC(=O)c1c(C)[nH]c(C(=O)/C=C/c2ccc(C)cc2)c1C the results were PG9 Ab binder 2.7, Rev-erbA mod 26.3*, NR2E3 ag-1 -8.8, NR2E3 ag-2 -23.7 and Rev-erbA confirm -0.5.
`CCOC(=O)[C@]12CCCC=C1N(CCCOC)C(=O)[C@@H]2CC(=O)N1CCCC1` gave Rev-erbA mod 3.9.
Cc1ccc2c(c1)sc(=NC(=O)C1CC1)n2C was read as PG9 Ab binder 3.1, Rev-erbA mod -2.0, NR2E3 ag-1 0.6 and NR2E3 ag-2 -127.5.
`CCOC(=O)CSc1nc(-c2ccc3c(c2)OCO3)ccc1C#N` gave PG9 Ab binder 1.6, Rev-erbA mod 19.6*, NR2E3 ag-1 -0.2, NR2E3 ag-2 -59.2 and Rev-erbA confirm 17.4*.
`CCCCNc1nc2c(-c3ccccc3)nnn2c2ccccc12` gave PG9 Ab binder 0.1, Rev-erbA mod 50.2*, NR2E3 ag-1 -0.1, NR2E3 ag-2 -4.9 and Rev-erbA confirm 22.1*.
For O=C(NC(=S)Nc1ccc2oc(-c3ccncc3)nc2c1)c1ccccc1F the results were PG9 Ab binder -0.7, Rev-erbA mod 37.1*, NR2E3 ag-1 -5.2, NR2E3 ag-2 -17.5 and Rev-erbA confirm 15.7.
Screening COCCNc1nc2c(-c3cccc(C(F)(F)F)c3)nnn2c2ccccc12 returned PG9 Ab binder -2.2, Rev-erbA mod 51.8*, NR2E3 ag-1 1.4, NR2E3 ag-2 -38.9 and Rev-erbA confirm 18.1*.
CCn1c(Cc2cccs2)nnc1SCC(=O)Nc1ccc(Cl)cc1C was read as Rev-erbA mod 1.8.
For O=C(OC12CCCN(C1)/C(=C/c1ccncc1)C2)c1ccco1 (stereo not given) the results were Rev-erbA mod 1.9.
Screening COC(=O)CCC(=O)c1oc2ccc(Cl)cc2c1NC(=O)CCCN1C(=O)c2ccccc2C1=O returned PG9 Ab binder 1.1, Rev-erbA mod 41.4*, NR2E3 ag-1 2.4, NR2E3 ag-2 7.0 and Rev-erbA confirm 27.7*.
O=C(Nc1cccc(-c2ccc(N3CCOCC3)nn2)c1)c1ccc(Cl)cc1 was read as PG9 Ab binder 3.0, Rev-erbA mod 0.0, NR2E3 ag-1 -1.4 and NR2E3 ag-2 -45.4.
`Cn1c(=O)c2c(nc(Br)n2CC(=O)c2cccs2)n(C)c1=O` gave PG9 Ab binder 1.8, Rev-erbA mod -0.2, NR2E3 ag-1 -0.1 and NR2E3 ag-2 -4.6.
CSc1ccc(C(=O)C2CCCN(C(=O)CCn3cncn3)C2)cc1 (stereo not given) was read as PG9 Ab binder -1.2, Rev-erbA mod 0.1, NR2E3 ag-1 -0.1 and NR2E3 ag-2 5.7.
Screening CCOC(=O)C1CCN(c2c(-c3ccccc3)c3cc(Cl)ccc3[nH]c2=O)CC1 returned PG9 Ab binder -1.4, Rev-erbA mod 37.2*, NR2E3 ag-1 -2.7, NR2E3 ag-2 27.0 and Rev-erbA confirm 8.4.
Screening CNC(=O)CSc1nc(-c2ccccc2)c(-c2ccccc2)o1 returned PG9 Ab binder 0.0, Rev-erbA mod 14.0*, NR2E3 ag-1 -3.1, NR2E3 ag-2 -2.9 and Rev-erbA confirm 11.2.
`O=C(NCCc1ccccc1)c1ccc2c(c1)S(=O)(=O)c1cc(Cl)ccc1C2=O` gave PG9 Ab binder -3.3, Rev-erbA mod 67.8*, NR2E3 ag-1 -1.3, NR2E3 ag-2 13.8, Rev-erbA confirm 63.4* and RORg DNA counter >40.
O=c1[nH]c2ccc(Cl)cc2c(-c2ccccc2)c1N1CCN(CCO)CC1 was read as PG9 Ab binder 1.6, Rev-erbA mod -5.1, NR2E3 ag-1 -1.1 and NR2E3 ag-2 5.1.
For COC(=O)c1ccsc1NC(=O)c1ccc(Cl)s1 the results were PG9 Ab binder -2.4, Rev-erbA mod 20.1*, NR2E3 ag-1 2.5, NR2E3 ag-2 -12.1 and Rev-erbA confirm -1.8.
Screening Fc1ccc(-c2nc3c(Cl)cc(C(F)(F)F)cn3c2Cl)cc1 returned PG9 Ab binder 1.4, Rev-erbA mod 34.9*, NR2E3 ag-1 -4.7, NR2E3 ag-2 -58.8 and Rev-erbA confirm 19.4*.
Screening O=C(NCc1ccccn1)c1ccc2c(=O)n3nc(Nc4ccccc4)sc3nc2c1 returned PG9 Ab binder 1.5, Rev-erbA mod -13.0, NR2E3 ag-1 4.5 and NR2E3 ag-2 -14.7.
`CCN(CC)c1ccc(C=Nn2c(-c3ccc(F)cc3)n[nH]c2=S)c(O)c1` gave Rev-erbA mod -0.4.
CCOCCCNc1nc2c(-c3ccccc3)nnn2c2ccccc12 was read as PG9 Ab binder -0.8, Rev-erbA mod 26.5*, NR2E3 ag-1 2.0, NR2E3 ag-2 -15.6 and Rev-erbA confirm 6.7.
CC(Oc1ccc(Cl)cc1Cl)c1ccnc(N)n1 (stereo not given) was read as PG9 Ab binder -3.3, Rev-erbA mod 4.2, NR2E3 ag-1 -1.8 and NR2E3 ag-2 0.9.
Screening O=C(Cc1cccs1)NNC(=O)c1ccc(F)cc1 returned PG9 Ab binder -1.2, Rev-erbA mod -0.7, NR2E3 ag-1 4.0 and NR2E3 ag-2 -6.8.
Screening O=C(Nc1ccc2oc(-c3ccccc3)nc2c1)c1ccncc1 returned PG9 Ab binder -0.2, Rev-erbA mod -5.9, NR2E3 ag-1 -0.9 and NR2E3 ag-2 -58.7.
Screening Brc1cnc2nc(SCc3nc4ccccc4[nH]3)[nH]c2c1 returned PG9 Ab binder -1.1, Rev-erbA mod -3.2, NR2E3 ag-1 -2.7 and NR2E3 ag-2 38.2.
`CCOC(=O)C1=C(C#N)C(C(=O)OCC)c2ncccc21` (stereo not given) gave PG9 Ab binder 2.0, Rev-erbA mod 33.9*, NR2E3 ag-2 5.5 and Rev-erbA confirm 22.1*.

Screening data deposited in PubChem by several laboratories.
